# Test results as given in ChEMBL document CHEMBL1140884, “Oligodeoxyribonucleotide-based antagonists for Toll-like receptors 7 and 9” (2009).
# System: Mus musculus
# Assay: Inhibition of 5'-TCTGACRTTCT-X-TCTTRCAGTCT-3'-induced MIG production in C57BL/6 mouse treated 72 hrs before induction at 10 mg/kg, sc
# Type: functional
# Conditions: C57BL/6, sc, route subcutaneous
# Outline: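 Female C57BL/6 mice (n=3) received antagonist 10 mg/kg sc in the right flank. After 72 h, TLR9 agonist 0.25 mg/kg sc was given in the left flank. Serum was taken 2 h after agonist and cytokines/chemokines were measured by Luminex multiplex assay. Representative of at least three experiments.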
compound,measurement,value
CO[C@@H]1[C@H](OP(=O)(S)OC[C@H]2O[C@@H](n3ccc(N)nc3=O)C[C@@H]2OP(=O)(S)OC[C@H]2O[C@@H](n3ccc4c(=O)[nH]c(N)nc43)C[C@@H]2OP(=O)(S)OC[C@H]2O[C@@H](n3cc(C)c(=O)[nH]c3=O)C[C@@H]2OP(=O)(S)OC[C@H]2O[C@@H](n3cc(C)c(=O)[nH]c3=O)C[C@@H]2OP(=O)(S)OC[C@H]2O[C@@H](n3ccc(N)nc3=O)C[C@@H]2OP(=O)(S)OC[C@H]2O[C@@H](n3cc(C)c(=O)[nH]c3=O)C[C@@H]2OP(=O)(S)OC[C@H]2O[C@@H](n3ccc(N)nc3=O)C[C@@H]2OP(=O)(S)OC[C@H]2O[C@@H](n3cc(C)c(=O)[nH]c3=O)C[C@@H]2OP(=O)(S)OC[C@H]2O[C@@H](n3cnc4c(=O)[nH]c(N)nc43)C[C@@H]2OP(=O)(S)OC[C@H]2O[C@@H](n3cc(C)c(=O)[nH]c3=O)C[C@@H]2O)[C@@H](COP(=O)(S)O[C@H]2[C@@H](OC)[C@H](n3cnc4c(=O)[nH]c(N)nc43)O[C@@H]2COP(=O)(S)O[C@H]2C[C@H](n3cc(C)c(=O)[nH]c3=O)O[C@@H]2COP(=O)(S)O[C@H]2C[C@H](n3ccc(N)nc3=O)O[C@@H]2COP(=O)(S)O[C@H]2C[C@H](n3cc(C)c(=O)[nH]c3=O)O[C@@H]2COP(=O)(S)O[C@H]2C[C@H](n3cnc4c(N)ncnc43)O[C@@H]2COP(=O)(S)O[C@H]2C[C@H](n3cc(C)c(=O)[nH]c3=O)O[C@@H]2COP(=O)(S)O[C@@H]2C[C@@H](n3ccc(N)nc3=O)O[C@H]2CO)O[C@H]1n1cnc2c(N)ncnc21 (stereo partly specified),inhibition in vivo at 10 mg/kg,≥ 50%
